Test [1] concerns HeLa. The test can be described thus: Antitumor activity against human HeLa cells assessed as cell viability at 50 ug/ml after 72 hrs by MTS assay. The format is functional. The note with it: read-out: Activity. In a few lines: (§1)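 HeLa or MCF-7 cells were grown in Eagle's MEM with Earle's salts, 2 mM L-glutamine, 1.0 mM pyruvate, 0.1 mM NEAA and 10% FBS. MCF-7 medium also had 0.01 mg/mL insulin. Cells were seeded at 10⁴/well and dosed at 24 h, giving final 5, 10, 50, 100 µg/mL in 2.5% DMSO. After 72 h, MTS was read at 3 h with pre-reagent absorbance subtracted. Triplicates were compared with 2.5% DMSO controls.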
In general terms: Tetrazolium dyes change colour on reduction, which living cells bring about.

A further test deals with MCF7. The test can be described thus: Antitumor activity against human MCF7 cells after 72 hrs by MTS assay. The format is functional, cell-based. In a few lines: as §1
Test [2] concerns HeLa. The test can be described thus: Antitumor activity against human HeLa cells after 72 hrs by MTS assay. The format is functional, cell-based. In outline: as §1
The test system of test [3] is HeLa. The test can be described thus: Antitumor activity against human HeLa cells assessed as cell viability at 5 ug/ml after 72 hrs by MTS assay. The format is functional. Conditions: read-out: Activity. In outline:
as §1

The subject of test [4] is HeLa. The test can be described thus: Antitumor activity against human HeLa cells assessed as cell viability at 10 ug/ml after 72 hrs by MTS assay. The format is functional. The note with it: read-out: Activity. In outline: as §1
In test [5] the test system is HeLa. The test can be described thus: Antitumor activity against human HeLa cells assessed as cell viability at 100 ug/ml after 72 hrs by MTS assay. Format: functional. The note with it: read-out: Activity. In outline:
as §1

≈ marks a conversion by molar mass, not a printed value. Calls of active or inactive are those of the source. The calls are words filed in the database; no cut-off is given here.

The IC50 is the concentration at which inhibition is half-maximal. Higher therefore signals lower potency.

Consider `COc1c2occc2c(/N=C/c2cccs2)c2ccc(=O)oc12`, for which, in the test with HeLa [1], the viability at 50 µg/mL was 32%. Besides, the outcome with MCF7 was inactive. For the same compound, 7.2 µg/mL (≈ 22.1 µM) corresponded to half-maximal inhibition with HeLa [2] (IC50). In the test on HeLa [3], the viability at 5 µg/mL is 70%. The viability at 10 µg/mL in the test on HeLa [4] was 53%. Further, the viability at 100 µg/mL in the test with HeLa [5] was 28%.
Regarding `COc1c2occc2c(N2C(=O)CSC2c2ccc(Br)cc2)c2ccc(=O)oc12` (stereo not given), in the test on HeLa [1], the viability at 50 µg/mL was 26%. For the same compound, in the test with MCF7, the result was inactive. In the test with HeLa [2], this compound had a half-inhibitory concentration (IC50) of 40 µg/mL (≈ 84.7 µM). In addition, the viability at 5 µg/mL in the test on HeLa [3] came to 82%. For the same compound, in the test with HeLa [4], the viability at 10 µg/mL is 91%. For the same compound, in the test on HeLa [5], the viability at 100 µg/mL was 26%.
As to `CCNC(=S)Nc1c2ccoc2c(OC)c2oc(=O)ccc12`, the viability at 50 µg/mL in the test with HeLa [1] came out at 35%. Also, in the test with MCF7, the result was inactive. In the test with HeLa [2], this compound showed a 50% inhibitory concentration (IC50) of 23 µg/mL (≈ 72.2 µM). In addition, in the test on HeLa [3], the viability at 5 µg/mL came to 101%. In the test on HeLa [4], the viability at 10 µg/mL came out at 70%. Further, in the test with HeLa [5], the viability at 100 µg/mL is 41%.
In the case of `COc1c2occc2c(NC(=S)NCc2ccccc2)c2ccc(=O)oc12`, the viability at 50 µg/mL in the test with HeLa [1] stood at 34%. Moreover, the result in the test with MCF7 was inactive. Further, the IC50 in the test on HeLa [2] was 7.5 µg/mL (≈ 19.7 µM). Besides, the viability at 5 µg/mL with HeLa [3] was found to be 74%. Moreover, the viability at 10 µg/mL with HeLa [4] stood at 56%. In the test with HeLa [5], the viability at 100 µg/mL came out at 35%.
For the compound `COc1c2occc2cc2ccc(=O)oc12` [METHOXSALEN], the viability at 50 µg/mL in the test on HeLa [1] came out at 21%. Further, in the test with MCF7, the outcome was inactive. In the test with HeLa [2], this compound gave an IC50 of 7.6 µg/mL (≈ 35.2 µM). Besides, in the test with HeLa [3], the viability at 5 µg/mL worked out at 62%. Besides, the viability at 10 µg/mL in the test with HeLa [4] amounted to 51%. Also, the viability at 100 µg/mL in the test with HeLa [5] came out at 16%.

The record behind these values is ChEMBL document CHEMBL1152898, “Synthesis and antitumor activity of some new xanthotoxin derivatives” (Eur J Med Chem, 2009).
